Source: PubChem (several laboratories)
SKKanGAS inh: blocks kanamycin growth of S. pyogenes SKKanGAS strain; BacTiter-Glo, 6 h; inhibition, % at 7.5 µM; 1.3% of 300,000 active; AID 1662;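 active means mean replicate score, as percent of positive control median, at least 50; inconclusive means mean below 50 but one replicate at or above 50; inactive means mean and every replicate below 50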;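 further: strain carries kanamycin resistance gene driven by streptokinase promoter and grows in 40 µg/ml kanamycin; loss of luminescence reflects streptokinase promoter inhibition or plain growth inhibition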
T cruzi repl: T. cruzi replication inhibition | T. cruzi beta-gal in NIH3T3, luminescence, 90 h | inhibition, % (test concentration not listed) | 1.4% of 300,000 active;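 active means mean inhibition across valid replicates above about 55%, limit read from the data; inconclusive means mean below that limit but half or more replicates reach it; inactive means mean below it, under half of replicates reach it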;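 further: signal also drops with host cell toxicity which is not excluded here; higher percent means less beta-gal luminescence so fewer parasites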
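System – NIH/3T3 host cells with β-galactosidase reporter T. cruzi · Doses – single 50 nL compound addition per well in DMSO · Reagent – 5000 T. cruzi trypomastigotes/well · Medium – Low-serum DMEM with 2% FBS · Timing – ≥90 h infection period, 3 h prior cell attachment · Evaluation – parasite load inhibition, % · Technique – GalScreen luminescence, 60 min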
Calb FLC: affects C. albicans growth with fluconazole | 0.57% of 300,000 active | growth inhibition, % (concentration not given with the values) | C. albicans CaCi-2 (fluconazole-resistant clinical isolate) + fluconazole, Alamar Blue growth, 48 h;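 active means growth inhibition above about 58% in most replicates, limit read from the data, passing the limit was not always enough; inconclusive means exactly half the replicates above a set limit; inactive means most replicates below a set limit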;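 further: all wells also contain fluconazole at 8 µg/ml as a sub-toxic cotreatment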
CSC inhib: blocks cancer stem cells | cancer stem cell-like cells viability, luminescence | 1.1% of 300,000 active | inhibition, % at 7.5 µM | AID 2717; in the data active means inhibition above about 75%; inconclusive means no clear call, values can overlap the other calls; tested in HMLE shEcad cells
Mdm2-MdmX inh: disrupts the human Mdm2-MdmX interaction | 3% of 330,000 active | AID 485346 | SaOS-2 split-luciferase Mdm2/MdmX complementation, luminescence | O15151+Q00987 | inhibition, % at 8 µM;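 active means inhibition of at least 50% at 8 µM in the primary screen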
Target sequence (O15151 whole entry, looked up): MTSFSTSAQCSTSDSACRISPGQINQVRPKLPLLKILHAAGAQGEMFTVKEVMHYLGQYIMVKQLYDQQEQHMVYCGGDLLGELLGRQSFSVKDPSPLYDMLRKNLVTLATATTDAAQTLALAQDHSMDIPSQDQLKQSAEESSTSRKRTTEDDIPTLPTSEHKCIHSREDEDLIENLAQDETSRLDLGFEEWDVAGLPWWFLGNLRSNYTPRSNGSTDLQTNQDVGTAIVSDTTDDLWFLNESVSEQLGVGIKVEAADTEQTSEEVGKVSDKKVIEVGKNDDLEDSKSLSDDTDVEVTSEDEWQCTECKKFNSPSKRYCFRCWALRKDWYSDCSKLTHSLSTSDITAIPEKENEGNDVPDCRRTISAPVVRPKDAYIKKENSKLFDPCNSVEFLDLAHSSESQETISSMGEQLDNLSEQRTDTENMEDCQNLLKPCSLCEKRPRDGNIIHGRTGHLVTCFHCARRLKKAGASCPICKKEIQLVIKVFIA
Target sequence (Q00987 whole entry, looked up): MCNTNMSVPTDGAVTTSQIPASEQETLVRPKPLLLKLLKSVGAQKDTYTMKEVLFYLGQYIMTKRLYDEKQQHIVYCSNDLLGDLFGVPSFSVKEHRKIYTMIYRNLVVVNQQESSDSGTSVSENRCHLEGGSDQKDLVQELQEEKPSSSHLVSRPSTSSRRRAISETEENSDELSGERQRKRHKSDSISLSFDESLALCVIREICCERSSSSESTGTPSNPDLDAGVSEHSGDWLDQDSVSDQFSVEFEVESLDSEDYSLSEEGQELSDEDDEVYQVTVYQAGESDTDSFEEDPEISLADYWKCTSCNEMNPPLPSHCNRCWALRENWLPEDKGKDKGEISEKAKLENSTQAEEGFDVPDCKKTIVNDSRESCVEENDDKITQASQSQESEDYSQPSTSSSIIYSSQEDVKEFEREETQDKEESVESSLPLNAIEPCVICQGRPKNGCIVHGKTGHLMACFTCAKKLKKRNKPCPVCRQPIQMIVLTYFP
Beta cell apopt: blocks beta cell apoptosis; INS-1E cytokine-induced death, ATP luminescence, 48 h; percent of positive-control rescue, neutral wells zero; 0.8% of 300,000 active; AID 435005; protection from apoptosis, % (test concentration not listed);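 active means Every replicate reaches about 75%, or at least half do and their mean reaches it too, limit read from the data; inconclusive means At least half of replicates reach the limit but their mean does not; inactive means Under half of replicates reach the limit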;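 further: higher means more ATP so stronger rescue from cytokine killing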
Mdm2-MdmX conf: confirmation of human Mdm2/MdmX interaction inhibitors | shares compounds with Mdm2-MdmX inh | Mdm2-MdmX binding, luminescent assay | inhibition, % at 8 µM | 55% of 10,000 active | AID 489028; in the data active means inhibition above about 40%
Full FLuc ctr: inhibits full-length luciferase, flagging false Mdm2/MdmX hits; shares compounds with Mdm2-MdmX inh; SaOS-2 full-length luciferase counterscreen, luminescence; inhibition, % at 8 µM; 77% of 6,200 active;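 active means mean inhibition at 8 µM reaching about 37%, which flags the compound as non-specific, limit read from the data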;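 further: p53-null SaOS-2 cells with luciferase driven by a doxycycline-inducible promoter; compound on cells about two nights before reading with doxycycline added after day one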
Numbers stand for hits. Sampled rows, rich in hits. Any-hit rate of the full collection: about 5.7%.

Screening CCN(CC)c1ccc(/C=C(/C#N)c2nc3ccc(C)cc3[nH]2)c(OC(C)C)c1 returned SKKanGAS inh inactive, T cruzi repl 84.3, Calb FLC inactive, CSC inhib inactive, Mdm2-MdmX inh 52.2, Beta cell apopt inactive, Mdm2-MdmX conf 43.9 and Full FLuc ctr 78.7.
`COc1cc(CNC2CCCC2)cc(Cl)c1OCc1ccc(F)cc1` gave SKKanGAS inh inactive, T cruzi repl inactive, Calb FLC inactive, CSC inhib inactive, Mdm2-MdmX inh inactive and Beta cell apopt inactive.
For COC(=O)c1c(C)[nH]c(C(=O)C(C)OC(=O)c2cnc(C)cn2)c1C (stereo not drawn) the results were Mdm2-MdmX inh inactive and Beta cell apopt inactive.
`CCCCNC(=O)C(c1ccc(OCC(=O)OC)c(C(=O)OC)c1)N(CCOC)C(=O)CCCCCN1C(=O)NC(c2ccc(-c3ccccc3)cc2)C(C(=O)OCc2ccccc2)=C1C` (stereo not drawn) gave SKKanGAS inh inactive, T cruzi repl inactive, Calb FLC inactive, CSC inhib 125, Mdm2-MdmX inh 100, Beta cell apopt inactive, Mdm2-MdmX conf 66 and Full FLuc ctr inactive.
For CCOc1ccccc1C1CC(=O)Nc2cc3c(cc21)OCO3 (stereo not drawn) the results were SKKanGAS inh inactive, T cruzi repl inactive, Calb FLC inactive, CSC inhib inactive, Mdm2-MdmX inh inactive and Beta cell apopt inactive.
O=C1N=c2ccccc2=C1c1c(O)[nH]c2c(C(F)(F)F)cccc12 was read as SKKanGAS inh inactive, T cruzi repl inactive, Calb FLC inactive, CSC inhib inactive, Mdm2-MdmX inh inactive and Beta cell apopt inactive.
Screening CCOC(=O)c1c(C)[nH]c(C(=O)OCC(=O)Nc2cc(C)ccc2OC)c1C returned SKKanGAS inh inactive, T cruzi repl inactive, Calb FLC inactive, Mdm2-MdmX inh 99, Beta cell apopt inactive and Mdm2-MdmX conf inactive.
CCOC(=O)/C(=C\c1ccccc1)C(=O)c1cc(C(C)=O)c(Nc2ccccc2)s1 was read as SKKanGAS inh inactive, T cruzi repl 54.6, Calb FLC inactive, CSC inhib 76.2, Mdm2-MdmX inh 96.6, Beta cell apopt 97.9, Mdm2-MdmX conf 93.4 and Full FLuc ctr 45.1.
For O=C(CN1C(=O)NC2(CCCCC2)C1=O)Nc1cccc(Cl)c1Cl the results were Mdm2-MdmX inh inactive and Beta cell apopt inactive.
`Cc1nc(N)c(C#N)c(-c2cccnc2)c1-c1ccccc1` gave SKKanGAS inh inactive, T cruzi repl inactive, Calb FLC inactive, CSC inhib inactive, Mdm2-MdmX inh 56.4, Beta cell apopt inactive, Mdm2-MdmX conf 41.9 and Full FLuc ctr 55.6.
`COc1cccc2c(SCC(=O)N/N=C/c3ccc(O)cc3O)cc(C)nc12` gave SKKanGAS inh inactive, T cruzi repl inactive, Calb FLC inactive, Mdm2-MdmX inh 54, Mdm2-MdmX conf 46 and Full FLuc ctr 65.
Screening Cc1ccc2c(c1)N(CC(=O)NCCCN1CCN(C)CC1)C(=O)CO2 returned SKKanGAS inh inactive, T cruzi repl inactive, Calb FLC inactive, Mdm2-MdmX inh inactive and Beta cell apopt inactive.
Screening Cc1ccc(C(=O)NCC(=O)Nc2ncccc2C)s1 returned SKKanGAS inh inactive, T cruzi repl inactive, Calb FLC inactive, CSC inhib inactive, Mdm2-MdmX inh inactive and Beta cell apopt inactive.
For O=C(O)c1ccc(COc2ccc(CO)cc2Cl)cc1 the results were SKKanGAS inh inactive, T cruzi repl inactive, Calb FLC inactive, CSC inhib inactive, Mdm2-MdmX inh inactive and Beta cell apopt inactive.
O=C(Nc1ccncc1)c1ccc2c(c1)S(=O)(=O)c1ccccc1C2=O was read as SKKanGAS inh inactive, T cruzi repl inactive, Calb FLC inactive, CSC inhib inactive, Mdm2-MdmX inh inactive and Beta cell apopt inactive.
CCCCNC(=O)CNC(=O)c1nn(-c2ccc(OC)cc2OC)c(=O)c2ccccc12 was read as SKKanGAS inh inactive, T cruzi repl inactive, Calb FLC inactive, CSC inhib inactive, Mdm2-MdmX inh inactive and Beta cell apopt inactive.
`Cc1cnc(NC(=O)C2CC(=O)N(c3cccc(Cl)c3)C2)s1` (stereo not drawn) gave SKKanGAS inh inactive, T cruzi repl inactive, Calb FLC inactive, CSC inhib inactive, Mdm2-MdmX inh 93.3, Beta cell apopt inactive, Mdm2-MdmX conf 89.0 and Full FLuc ctr 82.4.
For Oc1cc(-c2ccncc2)cc2cccnc12 the results were Mdm2-MdmX inh 91, Beta cell apopt inactive, Mdm2-MdmX conf 66 and Full FLuc ctr 52.
O=C(CCN1C(=O)COc2ccccc21)NCc1cccnc1 was read as SKKanGAS inh inactive, T cruzi repl inactive, Calb FLC inactive, CSC inhib inactive, Mdm2-MdmX inh inactive and Beta cell apopt inactive.
`Nc1nonc1-n1nnc(C(=O)N/N=C/c2ccc(OCc3ccc(F)cc3)cc2)c1COc1ccccc1` gave SKKanGAS inh inactive, T cruzi repl inactive, Calb FLC inactive, CSC inhib inactive, Mdm2-MdmX inh 53, Beta cell apopt inactive and Mdm2-MdmX conf inactive.
`COc1cc(C(=O)NC2CCCCC2)ccc1OCc1ccc(Cl)cc1Cl` gave SKKanGAS inh inactive, T cruzi repl inactive, Calb FLC inactive, CSC inhib inactive, Mdm2-MdmX inh 57.8, Beta cell apopt inactive and Mdm2-MdmX conf inactive.
`O=C(O)c1cccc(COc2ccc(CO)cc2Cl)c1` gave SKKanGAS inh inactive, T cruzi repl inactive, Calb FLC inconclusive, CSC inhib inactive, Mdm2-MdmX inh 90, Beta cell apopt inactive, Mdm2-MdmX conf 88 and Full FLuc ctr inactive.
For Cc1noc(C)c1COc1ccc(C(=O)NCc2cccs2)cc1 the results were CSC inhib inactive, Mdm2-MdmX inh inactive and Beta cell apopt inactive.
For COc1ccc(C(CC(=O)c2ccc(C)cc2)C(C#N)C#N)cc1OC (stereo not drawn) the results were SKKanGAS inh inactive, T cruzi repl inactive, Calb FLC inactive, CSC inhib inactive, Mdm2-MdmX inh 56, Beta cell apopt inactive, Mdm2-MdmX conf 44 and Full FLuc ctr 47.
For COc1cc(CNC(C)(C)CO)cc(Br)c1OCc1ccc(Cl)cc1 the results were SKKanGAS inh inactive, T cruzi repl inactive, Calb FLC inactive, CSC inhib inactive, Mdm2-MdmX inh inactive and Beta cell apopt inactive.
`C[C@H](NC(=O)c1nc[nH]c1C(=O)NC1CCNCC1)C(=O)OCc1ccccc1` gave CSC inhib inactive, Mdm2-MdmX inh inactive and Beta cell apopt inactive.
